The values below come from ChEMBL document CHEMBL1144910, “S-acyl-2-thioethyl aryl phosphotriester derivatives of AZT: synthesis, antiviral activity, and stability study” (J Med Chem, 2003).

A value given as a limit tells only on which side of the number the result lay.

Series [1] has as its system CEM-SS. Put plainly: Effective concentration required to inhibit the replication of HIV-1 by 50% in CEM-SS cells. Format: functional, cell-based. The note with it: Homo sapiens. An outline of the steps:
(§1)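 Cells infected with HIV-1; EC50 is the concentration inhibiting viral replication by 50%. Values are averages of at least three separate experiments, with variation below ±10%.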

Series [2] concerns CCRF-CEM. Briefly: Cytotoxic concentration required to reduce the viability […] by 50% in CEM/TK cells. It is filed as functional. The note with it: Homo sapiens. An outline of the steps:
(§2)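 Viability measured in uninfected cells of each line; CC50 is the concentration reducing viability by 50%. Values are averages of at least three separate experiments, with variation under standard operating procedures below ±10%.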

Series [3] concerns CCRF-CEM. Put plainly: Effective concentration required to inhibit the replication of HIV-1 by 50% in CEM/TK cells. It is filed as functional, cell-based. The note with it: Homo sapiens. An outline of the steps:
as §1

For series [4], the system named is MT4. Put plainly: Cytotoxic concentration required to reduce the viability […] by 50% MT-4 cells. It is filed as functional. As to conditions: Homo sapiens. The essentials: as §2
The subject of series [5] is MT4. Briefly: Effective concentration required to inhibit the replication of HIV-1 by 50% in MT-4 cells. Format: functional, cell-based. The note with it: Homo sapiens. An outline of the steps:
as §1

The nature of series [6]: In vitro Apparent partition coefficients of mixed aryl phosphodiester was determined. It is filed as physicochemical. As to conditions: octanol/water. The essentials:
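Apparent log P by an adapted shake-flask method, partitioning between 1-octanol and 0.02 M potassium phosphate buffer at pH 7.2. Each compound was run in triplicate.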

The test system of series [7] is CEM-SS. Put plainly: Cytotoxic concentration required to reduce the viability […] by 50% in CEM-SS cells. Format: functional. The note with it: Homo sapiens. The essentials: as §2
The nature of series [8]: Half-life was determined for the compound in cell extracts (CE). Format: ADME. An outline of the steps:
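Total CEM-SS cell extracts, 37 °C, phosphotriester at 50 µM initial concentration. Samples analysed by on-line ISRP-cleaning HPLC (C18, acetonitrile gradient in 20 mM triethylammonium acetate pH 6.9, 267 nm). Products identified by HPLC-ESI-MS and/or co-injection. Relative amounts taken from peak areas. Half-lives derived from pseudo-first-order rate constants fitted by mono- or polyexponential regression.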

Series [9] is described as follows: Half-life was determined for the compound in cell extracts pre-incubated with EDTA; stable. Format: ADME.
The nature of series [10]: Half-life was determined for the compound in heat inactivated cell extracts; stable. It is filed as ADME.
Series [11] can be described thus: Half-life was determined for the compound in cell extracts pre-incubated with EDTA. It is filed as ADME.

As for `Cc1cn([C@H]2C[C@H](N=[N+]=[N-])[C@@H](COP(=O)(OCCSC(=O)C(C)(C)C)Oc3ccc(C[C@@H](CO)NC(=O)OC(C)(C)C)cc3)O2)c(=O)[nH]c1=O` (stereo not given in full), the EC50 (as a rule, the concentration at which the effect is half-maximal) in series [1] worked out at 0.017 µM; in series [3] it was 4 µM; in series [5], 0.044 µM. For the same compound, the CC50 in series [2] and in series [4] was more than 10 µM throughout. The logD (as a rule, the decadic logarithm of the distribution of all forms, ionised or not, between an organic phase and buffer at a given pH) in series [6] came to 2.5.

Take `CC(=O)N(C(=O)OC(C)(C)C)[C@@H](Cc1ccc(OP(=O)(OCCSC(=O)C(C)(C)C)OC[C@H]2O[C@@H](n3cc(C)c(=O)[nH]c3=O)C[C@@H]2N=[N+]=[N-])cc1)C(=O)N(C(=O)OC(C)(C)C)C(=O)OC(C)(C)C` (stereo not given in full): the CC50 in series [7], in [2] and in series [4] was more than 10 µM each time. The EC50 was found to be 0.015 µM in [1], 6 µM in series [3] and 0.032 µM in series [5]. In addition, the logD in series [6] was found to be 5.8.

For the compound `Cc1cn([C@H]2C[C@H](N=[N+]=[N-])[C@@H](COP(=O)(O)Oc3ccc(C[C@H](N)C(=O)O)cc3)O2)c(=O)[nH]c1=O.Cl`, in [8], the half-life (commonly the time in which the quantity being followed falls by half) was 12.8 h. Also, the T1/2 entry in [9] and in series [10] was “stable” each time.

As for `Cc1cn([C@H]2C[C@H](N=[N+]=[N-])[C@@H](COP(=O)(OCCSC(=O)C(C)(C)C)Oc3ccc(C[C@H](N)C(N)=O)cc3)O2)c(=O)[nH]c1=O` (stereo not given in full), the CC50 in series [7], in series [2] and in series [4] was more than 10 µM in each case. Besides, the EC50 in series [1] came to 0.002 µM; in [3], 4 µM; in series [5], 0.016 µM. Further, the logD in series [6] was determined as 1.27.

`Cc1cn([C@H]2C[C@H](N=[N+]=[N-])[C@@H](COP(=O)(OCCSC(=O)C(C)(C)C)Oc3ccc(C[C@H](NC(=O)OC(C)(C)C)C(=O)N(C(=O)OC(C)(C)C)C(=O)OC(C)(C)C)cc3)O2)c(=O)[nH]c1=O` (stereo not given in full): the 50% cytotoxic concentration (CC50) in series [7], in series [2] and in series [4] was more than 10 µM throughout. Further, the EC50 was found to be 0.049 µM in series [1], 4 µM in series [3] and 0.034 µM in [5]. Further, the logD in series [6] turned out to be 5.

Consider `Cc1cn([C@H]2C[C@H](N=[N+]=[N-])[C@@H](COP(=O)(OCCSC(=O)C(C)(C)C)Oc3ccc(C[C@H](N)CO)cc3)O2)c(=O)[nH]c1=O` (stereo not given in full), for which the half-maximal cytotoxic concentration (CC50) in series [7], in series [2] and in series [4] was more than 100 µM in each case. For the same compound, the EC50 is 0.007 µM in [1], 7 µM in series [3] and 0.018 µM in series [5]. Further, in series [6], the logD turned out to be 0.64.

Take `CC(=O)N[C@@H](Cc1ccc(OP(=O)(O)OC[C@H]2O[C@@H](n3cc(C)c(=O)[nH]c3=O)C[C@@H]2N=[N+]=[N-])cc1)C(N)=O.Cl`: the half-life in [8] was 19.3 h; in series [11] it was 166 h. For the same compound, the T1/2 entry in series [10] is on record as “stable”.

For `Cc1cn([C@H]2C[C@H](N=[N+]=[N-])[C@@H](COP(=O)(OCCSC(=O)C(C)(C)C)Oc3ccc(C[C@H]4COC(C)(C)N4C(=O)OC(C)(C)C)cc3)O2)c(=O)[nH]c1=O` (stereo not given in full), the CC50 in series [7], in [2] and in series [4] was more than 10 µM throughout. Moreover, the EC50 in series [1] came to 0.031 µM; in series [3] it was 9 µM; in series [5], 0.098 µM. The logD in series [6] was found to be 3.7.

`Cc1cn([C@H]2C[C@H](N=[N+]=[N-])[C@@H](COP(=O)(O)Oc3ccc(C[C@H](N)CO)cc3)O2)c(=O)[nH]c1=O.Cl` had a half-life in series [8] of 68 h. The T1/2 result in series [9] and in series [10] was “stable” in each case.

As to `Cc1cn([C@H]2C[C@H](N=[N+]=[N-])[C@@H](COP(=O)(OCCSC(=O)C(C)(C)C)Oc3ccc(C[C@H](N)C(=O)O)cc3)O2)c(=O)[nH]c1=O` (stereo not given in full), the figures for the CC50 in series [7], in [2] and in series [4] were more than 100 µM, more than 100 µM and more than 10 µM, respectively. Moreover, the half-maximal effective concentration (EC50) in [1] turned out to be 0.006 µM; in series [3], 29 µM; in series [5], 0.075 µM. In [6], the logD is 0.25.

On to `Cc1cn([C@H]2C[C@H](N=[N+]=[N-])[C@@H](CO)O2)c(=O)[nH]c1=O` [ZIDOVUDINE], for which the CC50 in series [7], in [2] and in series [4] was more than 100 µM each time. Further, the EC50 in series [1] is 0.003 µM; in series [3], more than 100 µM. The logD in series [6] turned out to be 0.06.

Take `CC(=O)N[C@@H](Cc1ccc(OP(=O)(OCCSC(=O)C(C)(C)C)OC[C@H]2O[C@@H](n3cc(C)c(=O)[nH]c3=O)C[C@@H]2N=[N+]=[N-])cc1)C(N)=O` (stereo not given in full): the CC50 in series [7], in series [2] and in series [4] was more than 10 µM each time. Also, the figures for the EC50 in series [1], in series [3] and in series [5] were 0.082 µM, 8 µM and 0.066 µM, respectively. Besides, the logD in [6] amounted to 1.52.
